From PubChem
A selection: hits, their analogues and other compounds. The true share with any hit is near 3.3%.
M18AAP inhibitor: PfM18AAP inhibitors, malaria aminopeptidase, primary screen, biochemical, QFRET, recombinant enzyme; 290,000 tested, 1.2% active; H-Glu-NHMec fluorogenic cleavage; M18 aspartyl aminopeptidase (Plasmodium falciparum 3D7); inhibition, % at 7.35 µM;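 active = inhibition above the campaign mean inhibition over all tested compounds plus 3 SD, cut at about 28% in these data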;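 also: 0% = plate median of test compound wells and 100% = 2 mM ZnCl2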
Arr AP2 block: inhibitors of beta-arrestin/AP2 binding, primary screen, biochemical, GPCR trafficking, flow cytometry | FITC-arrestin peptide / GST-AP2 beads; AP2 beta2 appendage carries R879A mutation | inhibition, % at 10 µM | 340,000 tested, 0.31% active;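 active = inhibition above a set limit, near 3 SD of compounds lacking own fluorescence, cut at about 54% in these data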;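 also: plate controls were DMSO wells for no effect and 5 µM unlabelled arrestin peptide for full effect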
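Measured by: flow cytometry, FL1 (488/535 nm); Material: AP2 appendage R879A on GSH beads; Evaluation: percent response; Timing: pre-incubation 12 min, peptide binding 1 h, room temperature; Also added: 50 nM FITC-arrestin peptide; Medium: PBS with 0.05% Tween 20 and 0.1% BSA.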
HGIII-sPLA2 inh: human group III sPLA2 inhibitors, primary screen, biochemical, QFRET, BODIPY PC-A2 liposome substrate; Group 3 secretory phospholipase A2 (Homo sapiens), Q9NZ20; inhibition, % at 12.2 µM; QFRET BODIPY PC-A2 liposome hydrolysis, fluorescence; 370,000 tested, 0.56% active;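 active = inhibition above mean plus 3 SD of compounds lying within the high and low control bounds, cut at about 19% in these data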;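 also: 0% = median of test compound wells and 100% = no enzyme DMSO wells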
Hep lipid drop: inhibitors of hepatocyte lipid droplet formation, primary screen, imaging, high-throughput imaging, BODIPY stain. AML12 mouse hepatocytes, oleate lipid droplets. AID 1656, 2009. 240,000 tested, 0.4% active. inhibition, % at 6.5 µM;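 active = lipid droplet intensity inhibited by at least 50%, with more than 500 cells counted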
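Assay system: AML12 hepatocytes (mouse) / Also added: 100 µM oleic acid challenge / Times: overnight treatment with compound plus oleate / Detection: high-content imaging of BODIPY-stained droplets and DAPI nuclei / Evaluation: % inhibition of lipid droplet signal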
HTR2A ag: mouse Htr2a agonists via beta-arrestin recruitment, primary screen, cell-based, luminescence; 5-hydroxytryptamine receptor 2A (Mus musculus), P35363; CHO-K1 mHTR2A beta-arrestin complementation; percent of 30 µM serotonin response; activation, % at 7.6 µM; 360,000 tested, 0.66% active; AID 624169, 2012;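 active = activation above a run cutoff, the mean activation of all tested compounds plus 3 SD, cut at about 14% in these data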;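 also: 0% = plate median of compound wells and 100% = 30 µM serotonin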
Target sequence (P35363 whole entry, looked up): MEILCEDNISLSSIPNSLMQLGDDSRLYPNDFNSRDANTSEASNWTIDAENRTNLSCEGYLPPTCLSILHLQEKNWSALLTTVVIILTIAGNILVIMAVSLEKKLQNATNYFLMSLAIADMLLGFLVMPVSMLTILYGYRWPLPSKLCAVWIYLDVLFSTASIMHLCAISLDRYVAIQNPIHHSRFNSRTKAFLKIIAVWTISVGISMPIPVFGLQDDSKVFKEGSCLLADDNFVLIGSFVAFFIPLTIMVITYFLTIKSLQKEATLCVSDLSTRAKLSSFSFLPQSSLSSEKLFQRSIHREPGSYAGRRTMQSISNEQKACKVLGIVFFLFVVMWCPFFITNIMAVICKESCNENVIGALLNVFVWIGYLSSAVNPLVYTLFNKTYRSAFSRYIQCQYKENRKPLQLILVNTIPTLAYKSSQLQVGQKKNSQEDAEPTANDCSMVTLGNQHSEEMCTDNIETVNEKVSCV
CendR NRP1 mod: modulators of CendR peptide binding to NRP-1, primary screen, biochemical, fluorescence polarization, uHTS; Neuropilin-1 (Homo sapiens), O14786; FAM-RPARPAR peptide binding to NRP-1; inhibition, % at 25 µM; 360,000 tested, 0.85% active; AID 602438, 2012;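 active = inhibition or corrected inhibition above about 18%, plus a signal ratio from 0.5 to 1.5, limit read from the data, passing the limit was not always enough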
OPRM1 ag: OPRM1 agonists via beta-arrestin recruitment, confirmation, counter-screen for mouse HTR2A agonist project, cell-based, luminescence, single concentration. U2OS OPRM1 beta-arrestin PathHunter; DMSO 0%, DAMGO 9.3 µM 100%. shares compounds with HTR2A ag. AID 624380, 2012. activation, % at 9.3 µM. 2,300 tested, 5.3% active;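 active = mean activation above the mean of DMSO-only wells plus 3 SD, cut at about 0.5% in these data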
m5-HT2A ag conf: mouse HTR2A agonists, beta-arrestin recruitment, confirmation, cell-based, luminescence, CHO-K1 PathHunter, triplicate. shares compounds with HTR2A ag. DMSO 0%, 30 µM serotonin 100%. activation, % at 7.6 µM. 2,300 tested, 19% active;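 active = mean activation across triplicates above the hit threshold derived in the original primary screen, cut at about 15% in these data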
* hit, by the source's call.

CCOC(=O)c1sc(N(Cc2ccccc2)C(=O)CCl)nc1C was read as M18AAP inhibitor 22, Arr AP2 block 28, HGIII-sPLA2 inh -8, Hep lipid drop -65, HTR2A ag 5 and CendR NRP1 mod -5.
For N#CCC(=O)Nc1ccc(C(=O)N2CCN(c3ccccn3)CC2)cc1 the results were M18AAP inhibitor 2, Arr AP2 block 8, HGIII-sPLA2 inh -37, Hep lipid drop 0, HTR2A ag 8 and CendR NRP1 mod -8.
`CC(C)(C)NC(=O)CN(C(=O)CNC(=O)c1cccs1)c1ccccc1F` gave M18AAP inhibitor 1, Arr AP2 block -4, HGIII-sPLA2 inh 5, Hep lipid drop 16, HTR2A ag 16*, CendR NRP1 mod 4, OPRM1 ag 0 and m5-HT2A ag conf 4.
For CN(C)c1nc(N(C)C)n(Cc2c(Cl)cccc2Cl)n1 the results were M18AAP inhibitor -15, Arr AP2 block 7, HGIII-sPLA2 inh 0, Hep lipid drop -11, HTR2A ag 25*, CendR NRP1 mod -6, OPRM1 ag -1 and m5-HT2A ag conf -3.
COC(=O)[C@]12C[C@H](CC(=O)NCc3ccc(C)o3)C(=O)N(Cc3ccccc3)C1=C[C@H](C(C)(C)C)O[C@@H]2C was read as HGIII-sPLA2 inh -6.
For c1ccc(Nc2nc(N3CCNCC3)nc(N3CCOCC3)n2)cc1 the results were M18AAP inhibitor 1, Arr AP2 block 8, HGIII-sPLA2 inh -5, Hep lipid drop 33, HTR2A ag 23*, CendR NRP1 mod -4, OPRM1 ag 0 and m5-HT2A ag conf 12.
Screening CCc1ccc(OC(C)C(=O)N(Cc2ccco2)C2CCS(=O)(=O)C2)cc1 (configuration not stated) returned M18AAP inhibitor 0, Arr AP2 block -4, HGIII-sPLA2 inh -5, Hep lipid drop -1, HTR2A ag 23*, CendR NRP1 mod 9, OPRM1 ag -1 and m5-HT2A ag conf -5.
`CC12CC3CC(C1)CC(C(=O)NNC(=O)c1ccncc1)(C3)C2` gave Arr AP2 block 1, HGIII-sPLA2 inh -2, HTR2A ag -5 and CendR NRP1 mod 4.
Screening CC(/C=N/n1c(-c2ccccc2)n[nH]c1=S)=C\c1ccco1 returned M18AAP inhibitor 8, Arr AP2 block 6, HGIII-sPLA2 inh 8, Hep lipid drop 14, HTR2A ag 22*, CendR NRP1 mod -36, OPRM1 ag -1 and m5-HT2A ag conf -1.
Screening CC(C)Cc1cc(C(=O)Nc2ccc(F)cc2F)no1 returned M18AAP inhibitor 1, Arr AP2 block 5, HGIII-sPLA2 inh -2, Hep lipid drop -16, HTR2A ag 18*, CendR NRP1 mod 10, OPRM1 ag -1 and m5-HT2A ag conf -3.
`COC(=O)c1cc(=O)n(CCc2ccc(OC)cc2)c(=Nc2ccc(F)c(Cl)c2)s1` gave M18AAP inhibitor 6, Arr AP2 block 14, HGIII-sPLA2 inh 6, HTR2A ag 4 and CendR NRP1 mod -11.
Screening CCCCNc1c(-c2cccnc2)nc2nc(C)cc(C)n12 returned HGIII-sPLA2 inh 1, HTR2A ag 20*, CendR NRP1 mod -5, OPRM1 ag -1 and m5-HT2A ag conf -4.
`COc1ccccc1NC(=O)N(C)C[C@@H]1OCc2cnnn2CCCC(=O)N([C@H](C)CO)C[C@@H]1C` gave HGIII-sPLA2 inh 8, HTR2A ag -1 and CendR NRP1 mod -6.
Cc1ccc(NC(=O)CN(C)S(=O)(=O)c2ccc(Cl)s2)c(O)c1 was read as Arr AP2 block 13, HGIII-sPLA2 inh -58, HTR2A ag 18*, CendR NRP1 mod 1, OPRM1 ag -1 and m5-HT2A ag conf -1.
CN(C(=O)c1cccc(NC(=O)Cc2ccc(NC(=O)C3CCN(C(=O)C4CCCCC4)CC3)cc2)c1)C1CC1 was read as Arr AP2 block 29, HGIII-sPLA2 inh -18, HTR2A ag 16*, CendR NRP1 mod 9, OPRM1 ag 0.7* and m5-HT2A ag conf 5.
COc1ccc(C2N3CC4(C)CN2CC(C)(C3)C4O)cc1OC (configuration not stated) was read as M18AAP inhibitor 23, Arr AP2 block 3, HGIII-sPLA2 inh 2, Hep lipid drop 23, HTR2A ag 3 and CendR NRP1 mod -1.
`COc1ccccc1NC(=S)NCCc1ccc(F)cc1` gave M18AAP inhibitor 1, Arr AP2 block 20, HGIII-sPLA2 inh 5, Hep lipid drop -18, HTR2A ag -1 and CendR NRP1 mod 15.
Cc1cccc2nc(-c3cccc(NC(=O)c4ccc(Cl)cc4)c3)cn12 was read as M18AAP inhibitor -6, Arr AP2 block 9, HGIII-sPLA2 inh -20, Hep lipid drop 20, HTR2A ag 22*, CendR NRP1 mod -15, OPRM1 ag -1 and m5-HT2A ag conf -4.
`CCCN1C(=O)c2ccc(C(=O)Nc3ccccc3C(=O)O)cc2C1=O` gave M18AAP inhibitor -10, Arr AP2 block 5, HGIII-sPLA2 inh -8, Hep lipid drop 14, HTR2A ag 14 and CendR NRP1 mod 9.
For CCCN(CC(=O)Nc1ccccc1OC)C(=O)c1cc(-c2ccccc2)nn1-c1ccccc1 the results were Arr AP2 block -5, HGIII-sPLA2 inh -18, HTR2A ag -8 and CendR NRP1 mod 2.
`Cc1cc(NC(=O)CSc2c3c(nc4ccccc24)CCC3)no1` gave M18AAP inhibitor -9, Arr AP2 block 4, HGIII-sPLA2 inh -2, HTR2A ag 15*, CendR NRP1 mod 3, OPRM1 ag -1 and m5-HT2A ag conf -5.
CN(C(=O)c1ccccc1Cl)c1ccccc1C(=O)NCc1ccccc1 was read as M18AAP inhibitor 4, Arr AP2 block -10, HGIII-sPLA2 inh 1, Hep lipid drop -5, HTR2A ag 35*, CendR NRP1 mod 12, OPRM1 ag -1 and m5-HT2A ag conf -3.
CCN(CC)CCNc1nc2c(c(=O)[nH]c(=O)n2C)n1CC(O)COc1ccc(Cl)cc1Cl (configuration not stated) was read as M18AAP inhibitor -5, Arr AP2 block -5, HGIII-sPLA2 inh -1, HTR2A ag -6 and CendR NRP1 mod 4.
